The source made the active and inactive calls. No cut-off for these calls is given here.
Assays:
Assay type in all cases: cell-based
[1] = target: T1, Gastrin/cholecystokinin type B receptor (Homo sapiens) (UniProt P32239); experiment: Induction of receptor internalization in YFP-tagged CCK2 receptor expressed in CHO cells
T1 sequence (whole entry): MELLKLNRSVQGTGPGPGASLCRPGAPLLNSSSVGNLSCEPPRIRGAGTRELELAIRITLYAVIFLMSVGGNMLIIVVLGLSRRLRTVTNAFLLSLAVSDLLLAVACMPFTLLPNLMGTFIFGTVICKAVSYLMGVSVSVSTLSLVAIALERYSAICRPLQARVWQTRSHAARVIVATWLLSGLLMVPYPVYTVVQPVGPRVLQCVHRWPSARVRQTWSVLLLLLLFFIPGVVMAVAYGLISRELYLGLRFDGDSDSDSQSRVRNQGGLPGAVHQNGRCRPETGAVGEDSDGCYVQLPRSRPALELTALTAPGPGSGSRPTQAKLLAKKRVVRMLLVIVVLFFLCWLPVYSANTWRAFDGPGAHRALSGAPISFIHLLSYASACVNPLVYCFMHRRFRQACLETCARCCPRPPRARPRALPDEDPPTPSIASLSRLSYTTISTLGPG
Outline: (§1)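 CHO cells stably expressing YFP-tagged MOP or YFP-tagged CCK2 receptor on coverslips, washed in PBS with 0.08 mM CaCl2 and 0.1 mM MgCl2. Incubated with 100 nM ligand at 4 °C for 90 min, washed with ice-cold PBS, then warmed in 37 °C PBS for various times. Fixed with 2% paraformaldehyde; YFP localization imaged by epifluorescence.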

[2] = target: Mu-type opioid receptor (Homo sapiens) (UniProt P35372); experiment: Induction of receptor internalization in YC-tagged mu opioid receptor expressed in CHO cells after 90 mins
Mu-type opioid receptor (Homo sapiens), sequence (P35372 whole entry): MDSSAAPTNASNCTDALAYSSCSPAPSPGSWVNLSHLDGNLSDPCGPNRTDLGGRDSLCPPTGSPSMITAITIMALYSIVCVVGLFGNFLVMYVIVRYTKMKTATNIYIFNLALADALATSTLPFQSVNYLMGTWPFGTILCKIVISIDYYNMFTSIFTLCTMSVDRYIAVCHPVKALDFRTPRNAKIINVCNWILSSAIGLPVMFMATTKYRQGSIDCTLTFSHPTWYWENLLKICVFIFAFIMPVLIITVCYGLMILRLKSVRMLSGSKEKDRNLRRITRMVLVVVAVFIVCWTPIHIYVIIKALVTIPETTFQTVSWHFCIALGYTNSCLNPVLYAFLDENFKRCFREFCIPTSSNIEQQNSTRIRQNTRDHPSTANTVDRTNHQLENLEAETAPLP
Outline: (§2)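 CHO cells stably coexpressing YN-tagged CCK2 and YC-tagged MOP receptors on coverslips, washed with PBS containing 0.08 mM CaCl2 and 0.1 mM MgCl2. Incubated with 100 nM ligand at 4 °C for 90 min, washed with ice-cold PBS, then moved to prewarmed 37 °C PBS for various times. Fixed in 2% paraformaldehyde; reconstituted YFP fluorescence imaged by epifluorescence microscopy.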

[3] = target: Mu-type opioid receptor (Homo sapiens) (UniProt P35372); experiment: Induction of receptor internalization in YFP-tagged mu opioid receptor expressed in CHO cells; outline: as §1
[4] = target: Mu-type opioid receptor (Homo sapiens) (UniProt P35372); experiment: Induction of receptor internalization in YC-tagged mu opioid receptor expressed in CHO cells at 4 degC; conditions: TDE = time-dependent effect; outline: as §2
[5] = target: T1, Gastrin/cholecystokinin type B receptor (Homo sapiens); experiment: Induction of receptor internalization in YN-tagged CCK2 receptor expressed in CHO cells at 4 degC; outline: as §2
[6] = target: T1, Gastrin/cholecystokinin type B receptor (Homo sapiens); experiment: Induction of receptor internalization in YN-tagged CCK2 receptor expressed in CHO cells after 90 mins; outline: as §2

Structure (SMILES)	Activity [2]	Activity [4]	Activity [5]	Activity [6]	also measured
Cc1cccc(NC(=O)N[C@@H]2N=C(c3ccccc3)c3ccccc3N(C)C2=O)c1	–	–	–	–	Activity [1]: inactive
CNC(=O)COCC(=O)NCCCCCCNC(=O)COCC(=O)NCCOc1cccc(NC(=O)N[C@@H]2N=C(c3ccccc3)c3ccccc3N(C)C2=O)c1	inactive	–	–	–	Activity [1]: Active
C[C@@H](NC(=O)[C@@H](N)Cc1ccc(O)cc1)C(=O)NCC(=O)N(C)[C@@H](Cc1ccccc1)C(=O)NCCO	–	–	–	–	Activity ([3]; TDE = time-dependent effect): tde
CN1C(=O)[C@H](NC(=O)Nc2cccc(OCCNC(=O)COCC(=O)NCCCCCCNC(=O)COCC(=O)N[C@H]3CC[C@@]4(O)C5Cc6ccc(O)c7c6[C@@]4(CCN5)[C@H]3O7)c2)N=C(c2ccccc2)c2ccccc21	Active	tde	Active	Active	–
CN1C(=O)[C@H](NC(=O)Nc2cccc(OCCNC(=O)COCC(=O)N[C@H]3CC[C@@]4(O)C5Cc6ccc(O)c7c6[C@@]4(CCN5)[C@H]3O7)c2)N=C(c2ccccc2)c2ccccc21	inactive	–	–	–	–
CNC(=O)COCC(=O)NCCCCNC(=O)COCC(=O)N[C@H]1CC[C@@]2(O)C3Cc4ccc(O)c5c4[C@@]2(CCN3C)[C@H]1O5	inactive	–	–	–	Activity [3]: Active
CN1C(=O)[C@H](NC(=O)Nc2cccc(OCCNC(=O)COCC(=O)NCCNC(=O)COCC(=O)N[C@H]3CC[C@@]4(O)C5Cc6ccc(O)c7c6[C@@]4(CCN5)[C@H]3O7)c2)N=C(c2ccccc2)c2ccccc21	Active	tde	Active	Active	–
CN1C(=O)[C@H](NC(=O)Nc2cccc(OCCNC(=O)COCC(=O)NNC(=O)COCC(=O)N[C@H]3CC[C@@]4(O)C5Cc6ccc(O)c7c6[C@@]4(CCN5)[C@H]3O7)c2)N=C(c2ccccc2)c2ccccc21	Active	tde	Active	Active	–

Reference: ChEMBL document CHEMBL1156983, “Modulation of cell surface expression of nonactivated cholecystokinin receptors using bivalent ligand-induced internalization” (J Med Chem, 2010)
